Active and inactive are the calls of the source. No cut-off for these calls is given here.
Assays:
[1] = target: Dual specificity mitogen-activated protein kinase kinase 4 (Homo sapiens) (UniProt P45985); experiment: Inhibition of MEK4 (unknown origin) at 1 uM relative to control
[2] = target: T1, Dual specificity mitogen-activated protein kinase kinase 5 (Homo sapiens) (UniProt Q13163); experiment: Inhibition of MEK5 (unknown origin) at 1 uM relative to control
T1 sequence (whole entry): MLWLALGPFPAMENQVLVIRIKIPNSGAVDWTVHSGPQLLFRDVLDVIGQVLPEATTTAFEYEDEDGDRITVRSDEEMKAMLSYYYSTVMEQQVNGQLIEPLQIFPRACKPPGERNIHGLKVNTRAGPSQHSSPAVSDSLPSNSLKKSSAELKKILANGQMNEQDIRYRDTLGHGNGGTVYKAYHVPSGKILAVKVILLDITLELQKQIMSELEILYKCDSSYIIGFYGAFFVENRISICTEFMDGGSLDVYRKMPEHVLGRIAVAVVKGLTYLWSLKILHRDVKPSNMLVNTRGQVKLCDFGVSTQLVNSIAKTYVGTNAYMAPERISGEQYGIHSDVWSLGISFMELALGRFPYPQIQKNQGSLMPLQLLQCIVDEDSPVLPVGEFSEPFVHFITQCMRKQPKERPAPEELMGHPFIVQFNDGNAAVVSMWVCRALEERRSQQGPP

[3] = target: Tyrosine-protein kinase Fgr (Homo sapiens) (UniProt P09769); experiment: Inhibition of FGR (unknown origin) at 1 uM relative to control
[4] = target: RAF proto-oncogene serine/threonine-protein kinase (Homo sapiens) (UniProt P04049); experiment: Inhibition of RAF1 (unknown origin) at 1 uM relative to control
[5] = target: Mast/stem cell growth factor receptor Kit (Homo sapiens) (UniProt P10721); experiment: Inhibition of KIT (unknown origin) at 1 uM relative to control
[6] = target: Platelet-derived growth factor receptor alpha (Homo sapiens) (UniProt P16234); experiment: Inhibition of PDGFRA (unknown origin) at 1 uM relative to control
[7] = target: Platelet-derived growth factor receptor beta (Homo sapiens) (UniProt P09619); experiment: Inhibition of PDGFRB (unknown origin) at 1 uM relative to control
A-375 [8] = experiment: Cytotoxicity against human A-375 cells expressing B-RAF V600E mutant assessed as inhibition of cell proliferation incubated for 96 hrs by MTT assay; format: functional, cell-based
Method in brief: (§1)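 SW620 (ATCC) seeded at 4000 cells/well and A375 (ATCC) at 1000 cells/well in 96-well format. Compounds added the next day at increasing concentrations. Exposure 96 h. Viability read by MTT method per Mosmann.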

[9] = target: Mitogen-activated protein kinase 14 (Homo sapiens) (UniProt Q16539); experiment: Inhibition of p-38 alpha (unknown origin) at 1 uM relative to control
[10] = target: Vascular endothelial growth factor receptor 2 (Homo sapiens) (UniProt P35968); experiment: Inhibition of VEGFR2 (unknown origin) at 1 uM relative to control
A-375 [11] = experiment: Inhibition of MAPK pathway in human A-375 cells expressing B-RAF V600E mutant assessed as downregulation of MEK phosphorylation incubated for 1 to 4 hrs by immunoblotting analysis; format: cell-based; conditions: time 1-4 hrs
Method in brief: (§2)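 SW620 seeded at 750 000 and A375 at 300 000 cells/well in 6-well format, grown 48 h to 75% confluence. Treated with increasing compound concentrations for 1 or 4 h. Lysis in 10 mM Tris-HCl, 1% SDS, 20 mM Na3VO4. 10–25 µg protein run on SDS-PAGE, transferred to PVDF, probed for MEK, phospho-MEK, phospho-ERK, B-Raf and actin. Read by LI-COR Odyssey.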

[12] = target: Tyrosine-protein kinase TXK (Homo sapiens) (UniProt P42681); experiment: Inhibition of TXK (unknown origin) at 1 uM relative to control
[13] = target: Tyrosine-protein kinase ABL1 (Homo sapiens) (UniProt P00519); experiment: Inhibition of ABL1 (unknown origin) at 1 uM relative to control
A-375 [14] = experiment: Inhibition of MAPK pathway in human A-375 cells expressing B-RAF V600E mutant assessed as downregulation of ERK phosphorylation incubated for 1 to 4 hrs by immunoblotting analysis; format: cell-based; conditions: time 1-4 hrs; method in brief: as §2
[15] = target: Macrophage colony-stimulating factor 1 receptor (Homo sapiens) (UniProt P07333); experiment: Inhibition of CSF1R (unknown origin) at 1 uM relative to control
SW620 [16] = experiment: Inhibition of MAPK pathway in human SW620 cells expressing wild type B-RAF assessed as effect on ERK protein expression incubated for 1 to 4 hrs by immunoblotting analysis; format: cell-based; conditions: time 1-4 hrs
[17] = target: Tyrosine-protein kinase Lck (Homo sapiens) (UniProt P06239); experiment: Inhibition of LCK (unknown origin) at 1 uM relative to control
[18] = target: Vascular endothelial growth factor receptor 3 (Homo sapiens) (UniProt P35916); experiment: Inhibition of FLT4 (unknown origin) at 1 uM relative to control
[19] = target: Proto-oncogene tyrosine-protein kinase Src (Homo sapiens) (UniProt P12931); experiment: Inhibition of SRC (unknown origin) at 1 uM relative to control
[20] = target: Tyrosine-protein kinase CSK (Homo sapiens) (UniProt P41240); experiment: Inhibition of CSK (unknown origin) at 1 uM relative to control
[21] = target: Ribosomal protein S6 kinase alpha-1 (Homo sapiens) (UniProt Q15418); experiment: Inhibition of RSK1 (unknown origin) at 1 uM relative to control
SW-620 [22] = experiment: Cytotoxicity against human SW620 cells expressing wild type B-RAF assessed as inhibition of cell proliferation incubated for 96 hrs by MTT assay; format: functional, cell-based; method in brief: as §1
[23] = target: Mitogen-activated protein kinase 11 (Homo sapiens) (UniProt Q15759); experiment: Inhibition of p-38 beta (unknown origin) at 1 uM relative to control
A-375 [24] = experiment: Cytotoxicity against human A-375 cells incubated for 96 hrs by MTT assay; format: functional, cell-based; conditions: A-375, 96 h; method in brief: as §1
[25] = target: Tyrosine-protein kinase Yes (Homo sapiens) (UniProt P07947); experiment: Inhibition of YES (unknown origin) at 1 uM relative to control
[26] = target: Tyrosine-protein kinase HCK (Homo sapiens) (UniProt P08631); experiment: Inhibition of HCK (unknown origin) at 1 uM relative to control
[27] = target: Tyrosine-protein kinase Fyn (Homo sapiens) (UniProt P06241); experiment: Inhibition of FYN (unknown origin) at 1 uM relative to control
[28] = target: Tyrosine-protein kinase Blk (Homo sapiens) (UniProt P51451); experiment: Inhibition of BLK (unknown origin) at 1 uM relative to control
[29] = target: Vascular endothelial growth factor receptor 1 (Homo sapiens) (UniProt P17948); experiment: Inhibition of FLT1 (unknown origin) at 1 uM relative to control
SW-620 [30] = experiment: Cytotoxicity against human SW620 cells incubated for 96 hrs by MTT assay; format: functional, cell-based; method in brief: as §1
[31] = target: Tyrosine-protein kinase Lyn (Homo sapiens) (UniProt P07948); experiment: Inhibition of LYN (unknown origin) at 1 uM relative to control
[32] = target: Proto-oncogene tyrosine-protein kinase receptor Ret (Homo sapiens) (UniProt P07949); experiment: Inhibition of RET (unknown origin) at 1 uM relative to control
[33] = target: Serine/threonine-protein kinase B-raf (Homo sapiens, UniProt P15056); experiment: Inhibition of wild type B-RAF (unknown origin) expressed in Escherichia coli BL21 (DE3)
[34] = target: Serine/threonine-protein kinase VRK2 (Homo sapiens) (UniProt Q86Y07); experiment: Inhibition of VRK2 (unknown origin) at 1 uM relative to control
[35] = target: Serine/threonine-protein kinase B-raf (Homo sapiens, UniProt P15056, V600E); experiment: Inhibition of B-RAF V600E mutant (unknown origin) expressed in Escherichia coli BL21 (DE3)
[36] = target: Cytoplasmic tyrosine-protein kinase BMX (Homo sapiens) (UniProt P51813); experiment: Inhibition of BMX (unknown origin) at 1 uM relative to control
[37] = target: Fibroblast growth factor receptor 2 (Homo sapiens) (UniProt P21802); experiment: Inhibition of FGFR2 (unknown origin) at 1 uM relative to control
[38] = target: Receptor-type tyrosine-protein kinase FLT3 (Homo sapiens) (UniProt P36888); experiment: Inhibition of FLT3 (unknown origin) at 1 uM relative to control
[39] = target: Cyclin-dependent kinase 19 (Homo sapiens) (UniProt Q9BWU1); experiment: Inhibition of CDK11 (unknown origin) at 1 uM relative to control
[40] = target: Mitogen-activated protein kinase kinase kinase kinase 4 (Homo sapiens) (UniProt O95819); experiment: Inhibition of MAP4K4 (unknown origin) at 1 uM relative to control
[41] = target: Fibroblast growth factor receptor 1 (Homo sapiens) (UniProt P11362); experiment: Inhibition of FGFR1 (unknown origin) at 1 uM relative to control
SW620 [42] = experiment: Inhibition of MAPK pathway in human SW620 cells expressing wild type B-RAF assessed as downregulation of MEK phosphorylation incubated for 1 to 4 hrs by immunoblotting analysis; format: cell-based; conditions: time 1-4 hrs; method in brief: as §2
SW620 [43] = experiment: Inhibition of MAPK pathway in human SW620 cells expressing wild type B-RAF assessed as downregulation of ERK phosphorylation incubated for 1 to 4 hrs by immunoblotting analysis; format: cell-based; conditions: time 1-4 hrs; method in brief: as §2
[44] = Homo sapiens, SW-620, 96 h, read-out: IC50

Mast/stem cell growth factor receptor Kit (Homo sapiens), sequence (P10721 whole entry): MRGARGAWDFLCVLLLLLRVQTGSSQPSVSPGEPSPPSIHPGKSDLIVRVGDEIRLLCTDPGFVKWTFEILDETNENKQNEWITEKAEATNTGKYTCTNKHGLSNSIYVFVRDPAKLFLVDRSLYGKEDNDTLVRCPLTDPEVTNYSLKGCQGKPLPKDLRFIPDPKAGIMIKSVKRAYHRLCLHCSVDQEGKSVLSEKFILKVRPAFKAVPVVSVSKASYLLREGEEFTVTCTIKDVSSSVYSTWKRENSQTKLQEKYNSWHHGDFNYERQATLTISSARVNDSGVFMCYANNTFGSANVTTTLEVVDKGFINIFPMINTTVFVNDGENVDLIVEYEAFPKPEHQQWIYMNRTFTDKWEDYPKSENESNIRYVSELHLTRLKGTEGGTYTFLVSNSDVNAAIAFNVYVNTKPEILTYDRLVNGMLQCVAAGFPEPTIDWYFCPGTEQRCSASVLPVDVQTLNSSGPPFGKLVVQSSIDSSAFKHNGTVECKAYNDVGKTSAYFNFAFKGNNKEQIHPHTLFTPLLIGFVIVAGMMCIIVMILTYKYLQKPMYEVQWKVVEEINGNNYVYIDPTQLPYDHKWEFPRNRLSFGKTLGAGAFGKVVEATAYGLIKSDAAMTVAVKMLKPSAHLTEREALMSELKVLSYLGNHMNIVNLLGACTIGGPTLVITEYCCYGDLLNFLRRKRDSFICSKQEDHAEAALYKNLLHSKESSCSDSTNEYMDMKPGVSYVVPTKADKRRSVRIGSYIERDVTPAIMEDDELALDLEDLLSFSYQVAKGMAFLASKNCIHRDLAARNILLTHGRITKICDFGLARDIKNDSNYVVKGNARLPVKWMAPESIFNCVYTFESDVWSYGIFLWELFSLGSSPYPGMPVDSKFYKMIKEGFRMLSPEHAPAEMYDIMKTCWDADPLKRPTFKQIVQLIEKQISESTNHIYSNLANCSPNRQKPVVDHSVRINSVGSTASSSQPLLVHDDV
RAF proto-oncogene serine/threonine-protein kinase (Homo sapiens), sequence (P04049 whole entry): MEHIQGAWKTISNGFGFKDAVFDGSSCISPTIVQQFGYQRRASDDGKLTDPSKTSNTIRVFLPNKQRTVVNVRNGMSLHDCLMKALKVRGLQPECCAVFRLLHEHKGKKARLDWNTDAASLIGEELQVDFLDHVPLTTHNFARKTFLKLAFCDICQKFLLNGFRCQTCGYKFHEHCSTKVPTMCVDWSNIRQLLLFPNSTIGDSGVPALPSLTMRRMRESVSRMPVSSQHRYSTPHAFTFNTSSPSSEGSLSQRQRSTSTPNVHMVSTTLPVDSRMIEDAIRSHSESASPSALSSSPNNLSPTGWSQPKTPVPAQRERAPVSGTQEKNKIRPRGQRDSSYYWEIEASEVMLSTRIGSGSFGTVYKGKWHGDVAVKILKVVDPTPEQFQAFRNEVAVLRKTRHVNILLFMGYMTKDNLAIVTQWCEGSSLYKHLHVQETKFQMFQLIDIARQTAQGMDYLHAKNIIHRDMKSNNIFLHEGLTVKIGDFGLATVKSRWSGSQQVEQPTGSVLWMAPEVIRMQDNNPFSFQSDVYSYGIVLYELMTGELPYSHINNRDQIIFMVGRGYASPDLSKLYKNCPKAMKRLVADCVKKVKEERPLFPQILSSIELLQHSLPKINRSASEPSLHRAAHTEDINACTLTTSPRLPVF
Tyrosine-protein kinase Fgr (Homo sapiens), sequence (P09769 2-529 limits assumed): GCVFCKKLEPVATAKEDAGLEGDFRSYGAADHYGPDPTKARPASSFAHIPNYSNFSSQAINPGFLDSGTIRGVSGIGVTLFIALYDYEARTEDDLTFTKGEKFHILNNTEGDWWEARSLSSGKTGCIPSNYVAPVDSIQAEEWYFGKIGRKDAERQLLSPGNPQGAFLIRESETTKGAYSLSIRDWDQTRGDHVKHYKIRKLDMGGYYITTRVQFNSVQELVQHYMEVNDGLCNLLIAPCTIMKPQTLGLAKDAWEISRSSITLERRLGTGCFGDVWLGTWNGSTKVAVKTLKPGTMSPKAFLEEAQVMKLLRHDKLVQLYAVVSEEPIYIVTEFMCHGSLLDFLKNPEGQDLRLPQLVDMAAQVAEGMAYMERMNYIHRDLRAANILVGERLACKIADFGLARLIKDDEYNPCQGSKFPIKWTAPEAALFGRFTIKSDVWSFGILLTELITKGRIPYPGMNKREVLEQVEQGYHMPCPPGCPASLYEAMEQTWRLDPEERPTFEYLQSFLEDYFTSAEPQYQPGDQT
Tyrosine-protein kinase Blk (Homo sapiens), sequence (P51451 2-505 limits assumed): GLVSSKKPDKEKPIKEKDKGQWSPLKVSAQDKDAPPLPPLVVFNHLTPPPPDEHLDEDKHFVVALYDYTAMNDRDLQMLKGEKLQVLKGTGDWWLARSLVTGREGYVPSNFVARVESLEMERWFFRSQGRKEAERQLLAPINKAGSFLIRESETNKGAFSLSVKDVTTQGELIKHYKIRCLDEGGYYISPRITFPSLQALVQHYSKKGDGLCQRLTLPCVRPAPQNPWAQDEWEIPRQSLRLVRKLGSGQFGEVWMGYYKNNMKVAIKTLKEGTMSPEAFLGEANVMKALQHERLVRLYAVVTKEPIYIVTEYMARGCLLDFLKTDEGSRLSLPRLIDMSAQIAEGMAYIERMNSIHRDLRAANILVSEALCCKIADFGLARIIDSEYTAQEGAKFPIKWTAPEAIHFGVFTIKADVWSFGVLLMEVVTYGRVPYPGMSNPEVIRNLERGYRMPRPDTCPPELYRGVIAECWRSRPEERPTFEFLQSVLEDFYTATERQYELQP
Platelet-derived growth factor receptor beta (Homo sapiens), sequence (P09619 whole entry): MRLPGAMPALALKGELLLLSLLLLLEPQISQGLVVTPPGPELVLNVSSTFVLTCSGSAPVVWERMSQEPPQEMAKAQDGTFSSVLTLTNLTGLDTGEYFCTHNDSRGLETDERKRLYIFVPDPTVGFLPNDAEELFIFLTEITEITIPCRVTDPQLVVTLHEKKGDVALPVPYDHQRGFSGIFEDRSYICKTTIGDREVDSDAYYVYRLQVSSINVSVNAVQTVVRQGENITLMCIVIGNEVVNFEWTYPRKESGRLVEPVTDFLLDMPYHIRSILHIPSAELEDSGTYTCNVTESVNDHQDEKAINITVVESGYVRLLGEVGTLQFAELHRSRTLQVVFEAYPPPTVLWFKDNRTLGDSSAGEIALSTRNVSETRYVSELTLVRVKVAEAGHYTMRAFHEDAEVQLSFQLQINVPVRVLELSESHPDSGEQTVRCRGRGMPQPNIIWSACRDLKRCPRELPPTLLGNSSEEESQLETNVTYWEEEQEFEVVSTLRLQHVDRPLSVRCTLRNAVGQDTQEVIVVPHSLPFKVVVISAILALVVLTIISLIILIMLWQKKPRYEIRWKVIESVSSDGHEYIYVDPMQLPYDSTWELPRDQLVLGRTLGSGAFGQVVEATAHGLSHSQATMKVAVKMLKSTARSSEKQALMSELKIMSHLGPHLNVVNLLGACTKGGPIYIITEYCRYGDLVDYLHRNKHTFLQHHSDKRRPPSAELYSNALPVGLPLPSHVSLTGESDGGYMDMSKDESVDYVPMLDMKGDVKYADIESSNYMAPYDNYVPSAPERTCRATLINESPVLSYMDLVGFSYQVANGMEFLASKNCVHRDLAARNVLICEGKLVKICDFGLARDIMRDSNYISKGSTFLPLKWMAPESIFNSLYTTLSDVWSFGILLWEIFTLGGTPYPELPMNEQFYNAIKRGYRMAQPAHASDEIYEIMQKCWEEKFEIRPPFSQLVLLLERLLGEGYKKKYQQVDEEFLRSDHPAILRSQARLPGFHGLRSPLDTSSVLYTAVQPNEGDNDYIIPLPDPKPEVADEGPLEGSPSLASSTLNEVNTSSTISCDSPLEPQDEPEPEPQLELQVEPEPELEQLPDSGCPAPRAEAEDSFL
Tyrosine-protein kinase Lck (Homo sapiens), sequence (P06239 2-509 limits assumed): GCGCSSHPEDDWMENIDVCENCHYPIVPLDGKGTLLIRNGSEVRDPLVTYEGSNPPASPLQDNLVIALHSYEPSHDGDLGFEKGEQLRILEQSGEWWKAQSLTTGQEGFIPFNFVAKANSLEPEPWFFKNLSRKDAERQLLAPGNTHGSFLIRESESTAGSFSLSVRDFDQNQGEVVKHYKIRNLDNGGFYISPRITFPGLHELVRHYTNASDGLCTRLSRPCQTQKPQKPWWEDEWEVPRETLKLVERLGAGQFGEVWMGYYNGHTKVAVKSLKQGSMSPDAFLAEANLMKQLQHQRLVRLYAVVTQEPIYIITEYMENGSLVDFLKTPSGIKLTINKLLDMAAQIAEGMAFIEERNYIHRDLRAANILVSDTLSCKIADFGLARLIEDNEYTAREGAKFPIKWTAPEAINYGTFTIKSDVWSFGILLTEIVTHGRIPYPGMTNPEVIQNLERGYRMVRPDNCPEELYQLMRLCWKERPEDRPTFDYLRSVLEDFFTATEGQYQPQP
Serine/threonine-protein kinase B-raf (Homo sapiens, UniProt P15056), sequence (P15056 whole entry): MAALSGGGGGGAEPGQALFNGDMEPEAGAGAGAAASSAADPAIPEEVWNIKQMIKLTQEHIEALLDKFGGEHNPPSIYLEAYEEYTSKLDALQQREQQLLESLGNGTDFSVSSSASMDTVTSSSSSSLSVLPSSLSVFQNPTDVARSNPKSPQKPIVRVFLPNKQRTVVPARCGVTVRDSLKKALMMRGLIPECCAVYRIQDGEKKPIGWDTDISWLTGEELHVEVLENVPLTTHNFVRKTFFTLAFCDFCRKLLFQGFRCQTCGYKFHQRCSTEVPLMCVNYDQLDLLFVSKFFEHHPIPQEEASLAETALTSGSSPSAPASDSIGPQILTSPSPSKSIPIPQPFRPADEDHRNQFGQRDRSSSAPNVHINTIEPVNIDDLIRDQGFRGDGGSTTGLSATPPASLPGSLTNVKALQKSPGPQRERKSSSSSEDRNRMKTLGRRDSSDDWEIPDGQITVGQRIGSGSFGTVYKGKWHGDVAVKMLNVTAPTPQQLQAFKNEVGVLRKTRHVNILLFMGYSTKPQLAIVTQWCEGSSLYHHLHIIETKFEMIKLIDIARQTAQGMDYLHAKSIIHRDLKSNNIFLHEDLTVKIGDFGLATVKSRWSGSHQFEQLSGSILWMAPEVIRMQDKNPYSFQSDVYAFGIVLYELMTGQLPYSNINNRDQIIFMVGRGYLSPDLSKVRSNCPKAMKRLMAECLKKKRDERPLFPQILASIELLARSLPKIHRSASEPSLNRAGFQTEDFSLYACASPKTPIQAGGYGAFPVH

CCCS(=O)(=O)Nc1ccc(F)c(C(=O)c2c[nH]c3ncc(Cl)cc23)c1F
inhibition [1]: > 80% | inhibition [2]: > 80% | inhibition [3]: > 80% | inhibition [4]: > 80% | inhibition [5]: > 80%

Cc1ccc(NC(=O)c2cccc(C(C)(C)C#N)c2)cc1Nc1ccc2ncn(C)c(=O)c2c1
inhibition [6]: > 80% | inhibition [2]: > 80% | inhibition [7]: > 80% | Activity (A-375 [8]): Active | inhibition [9]: > 80% | inhibition [10]: > 80% | inhibition (A-375 [11]): Active | inhibition [12]: > 80% | inhibition [13]: > 80% | inhibition (A-375 [14]): Active | inhibition [15]: > 80% | inhibition (SW620 [16]): inactive | inhibition [17]: > 80% | inhibition [18]: > 80% | inhibition [19]: > 80% | inhibition [20]: > 80% | inhibition [21]: > 80% | Activity (SW-620 [22]): Active | inhibition [4]: > 80% | inhibition [23]: > 80% | IC50 (A-375 [24]): 0.04 µM | inhibition [25]: > 80% | inhibition [26]: > 80% | inhibition [27]: > 80% | inhibition [28]: > 80% | inhibition [29]: > 80% | inhibition [5]: > 80% | IC50 (SW-620 [30]; [44]): 0.17 µM | inhibition [31]: > 80% | inhibition [32]: > 80%

CCN(C)S(=O)(=O)Nc1ccc(F)c(C(=O)c2c[nH]c3ncc(-c4ccc(Cl)cc4)cc23)c1F
IC50 [33]: 0.69 µM | inhibition [2]: > 80% | inhibition [7]: > 80% | Activity (A-375 [8]): Active | inhibition [34]: > 80% | inhibition [3]: > 80% | inhibition (A-375 [11]): Active | inhibition (A-375 [14]): Active | IC50 [35]: 1.41 µM | Activity (SW-620 [22]): inactive | IC50 (A-375 [24]): 0.56 µM | inhibition [28]: > 80% | IC50 (SW-620 [30]; sw-620): Not Active

CC(C)(C#N)c1cccc(C(=O)Nc2ccc(F)c(C(=O)c3c[nH]c4ncc(Cl)cc34)c2F)c1
IC50 [33]: 0.056 µM | inhibition [6]: > 80% | inhibition [2]: > 80% | Activity (A-375 [8]): Active | inhibition [9]: > 80% | inhibition [36]: > 80% | inhibition [10]: > 80% | inhibition [3]: > 80% | inhibition (A-375 [11]): Active | inhibition [12]: > 80% | inhibition [13]: > 80% | inhibition (A-375 [14]): Active | inhibition [15]: > 80% | inhibition [37]: > 80% | inhibition (SW620 [16]): inactive | inhibition [17]: > 80% | inhibition [38]: > 80% | inhibition [18]: > 80% | inhibition [19]: > 80% | inhibition [20]: > 80% | IC50 [35]: 0.048 µM | Activity (SW-620 [22]): Active | inhibition [4]: > 80% | inhibition [23]: > 80% | IC50 (A-375 [24]): ~10 µM | inhibition [25]: > 80% | inhibition [26]: > 80% | inhibition [27]: > 80% | inhibition [28]: > 80% | inhibition [39]: > 80% | inhibition [29]: > 80% | inhibition [40]: > 80% | inhibition [5]: > 80% | IC50 (SW-620 [30]; [44]): 2.81 µM | inhibition [31]: > 80% | inhibition [32]: > 80% | inhibition [41]: > 80%

CCCS(=O)(=O)Nc1ccc(F)c(C(=O)c2c[nH]c3ncc(-c4ccc(Cl)cc4)cc23)c1F [VEMURAFENIB]
inhibition [1]: > 80% | inhibition [2]: > 80% | inhibition [7]: > 80% | Activity (A-375 [8]): Active | inhibition (SW620 [42]): inactive | inhibition [3]: > 80% | inhibition (A-375 [11]): Active | inhibition (A-375 [14]): Active | Activity (SW-620 [22]): inactive | inhibition [4]: > 80% | IC50 (A-375 [24]): 0.09 µM | inhibition [5]: > 80% | inhibition (SW620 [43]): inactive | IC50 (SW-620 [30]; sw-620): Not Active
